# Tested on: Fibroblast
# Assay: Multiplex assay against human fibroblast
# Assay type: toxicity, cell-based
# Method in brief: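 On a CQ1 microscope at 37°C and 5% CO2, live cells were imaged after compound addition. They had been stained at seeding with Hoechst33342, BioTracker Green Microtubule Cytoskeleton Dye, MitoTracker Red and Annexin V Alexa Fluor 680. CellPathfinder machine-learning gating assigned cells to Hoechst high-intensity objects or normal cells, normal cells to healthy, pyknosed or fragmented nuclei, and pyknosed cells to mitotic or apoptotic. Tubulin, mitochondrial-mass and membrane-permeability phenotypes are per cents of healthy-nucleus cells.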
# [1] = 12 h, 1 µM, compound concentration 1 uM, replicate 1
# [2] = 12 h, 1 µM, compound concentration 1 uM, replicate 2
# [3] = 12 h, 10 µM, compound concentration 10 uM, replicate 1
# [4] = 12 h, 10 µM, compound concentration 10 uM, replicate 2
# [5] = 24 h, 1 µM, compound concentration 1 uM, replicate 1
# [6] = 24 h, 1 µM, compound concentration 1 uM, replicate 2
# [7] = 24 h, 10 µM, compound concentration 10 uM, replicate 1
# [8] = 24 h, 10 µM, compound concentration 10 uM, replicate 2
# [9] = 48 h, 1 µM, compound concentration 1 uM, replicate 1
# [10] = 48 h, 1 µM, compound concentration 1 uM, replicate 2
# [11] = 48 h, 10 µM, compound concentration 10 uM, replicate 1
# [12] = 48 h, 10 µM, compound concentration 10 uM, replicate 2
compound,measurement,setting,value
CCc1cc2c(cc1CC)CC(NC[C@H](O)c1ccc(O)c3[nH]c(=O)ccc13)C2 [INDACATEROL],Population Apoptotic (%),[1],57%
same,Population Fragmented Nuclei (%),[1],22%
same,Population Healthy Nuclei (%),[1],53%
same,Population Hoechst High Intensity Objects (%),[1],9%
same,Population Membrane Permeable-Phenotype (%),[1],21%
same,Population Mitochondria Different-Phenotype (%),[1],10%
same,Population Mitotic Cells (%),[1],42%
same,Population Normal (%),[1],90%
same,Population Pyknosed Nuclei (%),[1],23%
same,Population Tubulin-Different-Phenotype (%),[1],35%
same,Total Cell Count,[1],187
same,Population Apoptotic (%),[2],33%
same,Population Fragmented Nuclei (%),[2],3%
same,Population Healthy Nuclei (%),[2],92%
same,Population Hoechst High Intensity Objects (%),[2],7%
same,Population Membrane Permeable-Phenotype (%),[2],1%
same,Population Mitochondria Different-Phenotype (%),[2],11%
same,Population Mitotic Cells (%),[2],66%
same,Population Normal (%),[2],92%
same,Population Pyknosed Nuclei (%),[2],4%
same,Population Tubulin-Different-Phenotype (%),[2],14%
same,Total Cell Count,[2],71
same,Population Apoptotic (%),[3],71%
same,Population Fragmented Nuclei (%),[3],35%
same,Population Healthy Nuclei (%),[3],45%
same,Population Hoechst High Intensity Objects (%),[3],22%
same,Population Membrane Permeable-Phenotype (%),[3],1%
same,Population Mitochondria Different-Phenotype (%),[3],43%
same,Population Mitotic Cells (%),[3],28%
same,Population Normal (%),[3],77%
same,Population Pyknosed Nuclei (%),[3],19%
same,Population Tubulin-Different-Phenotype (%),[3],74%
same,Total Cell Count,[3],230
same,Population Apoptotic (%),[4],68%
same,Population Fragmented Nuclei (%),[4],15%
same,Population Healthy Nuclei (%),[4],64%
same,Population Hoechst High Intensity Objects (%),[4],6%
same,Population Membrane Permeable-Phenotype (%),[4],23%
same,Population Mitochondria Different-Phenotype (%),[4],98%
same,Population Mitotic Cells (%),[4],31%
same,Population Normal (%),[4],93%
same,Population Tubulin-Different-Phenotype (%),[4],88%
same,Total Cell Count,[4],71
same,Population Apoptotic (%),[5],69%
same,Population Fragmented Nuclei (%),[5],23%
same,Population Healthy Nuclei (%),[5],62%
same,Population Hoechst High Intensity Objects (%),[5],10%
same,Population Membrane Permeable-Phenotype (%),[5],18%
same,Population Mitochondria Different-Phenotype (%),[5],5%
same,Population Mitotic Cells (%),[5],30%
same,Population Normal (%),[5],89%
same,Population Pyknosed Nuclei (%),[5],13%
same,Population Tubulin-Different-Phenotype (%),[5],36%
same,Total Cell Count,[5],184
same,Population Apoptotic (%),[6],14%
same,Population Fragmented Nuclei (%),[6],4%
same,Population Healthy Nuclei (%),[6],86%
same,Population Hoechst High Intensity Objects (%),[6],3%
same,Population Membrane Permeable-Phenotype (%),[6],0%
same,Population Mitochondria Different-Phenotype (%),[6],10%
same,Population Mitotic Cells (%),[6],85%
same,Population Normal (%),[6],96%
same,Population Pyknosed Nuclei (%),[6],9%
same,Population Tubulin-Different-Phenotype (%),[6],12%
same,Total Cell Count,[6],73
same,Population Apoptotic (%),[7],71%
same,Population Fragmented Nuclei (%),[7],30%
same,Population Healthy Nuclei (%),[7],49%
same,Population Hoechst High Intensity Objects (%),[7],33%
same,Population Membrane Permeable-Phenotype (%),[7],5%
same,Population Mitochondria Different-Phenotype (%),[7],55%
same,Population Mitotic Cells (%),[7],28%
same,Population Normal (%),[7],66%
same,Population Pyknosed Nuclei (%),[7],19%
same,Population Tubulin-Different-Phenotype (%),[7],77%
same,Total Cell Count,[7],243
same,Population Apoptotic (%),[8],89%
same,Population Fragmented Nuclei (%),[8],11%
same,Population Healthy Nuclei (%),[8],67%
same,Population Hoechst High Intensity Objects (%),[8],6%
same,Population Membrane Permeable-Phenotype (%),[8],59%
same,Population Mitochondria Different-Phenotype (%),[8],100%
same,Population Mitotic Cells (%),[8],10%
same,Population Normal (%),[8],93%
same,Population Pyknosed Nuclei (%),[8],20%
same,Population Tubulin-Different-Phenotype (%),[8],86%
same,Total Cell Count,[8],78
same,Population Apoptotic (%),[9],30%
same,Population Fragmented Nuclei (%),[9],29%
same,Population Healthy Nuclei (%),[9],64%
same,Population Hoechst High Intensity Objects (%),[9],10%
same,Population Membrane Permeable-Phenotype (%),[9],20%
same,Population Mitochondria Different-Phenotype (%),[9],0%
same,Population Mitotic Cells (%),[9],69%
same,Population Normal (%),[9],89%
same,Population Pyknosed Nuclei (%),[9],6%
same,Population Tubulin-Different-Phenotype (%),[9],20%
same,Total Cell Count,[9],222
same,Population Apoptotic (%),[10],100%
same,Population Fragmented Nuclei (%),[10],37%
same,Population Healthy Nuclei (%),[10],60%
same,Population Hoechst High Intensity Objects (%),[10],15%
same,Population Membrane Permeable-Phenotype (%),[10],7%
same,Population Mitochondria Different-Phenotype (%),[10],4%
same,Population Mitotic Cells (%),[10],0%
same,Population Normal (%),[10],84%
same,Population Pyknosed Nuclei (%),[10],1%
same,Population Tubulin-Different-Phenotype (%),[10],35%
same,Total Cell Count,[10],82
same,Population Apoptotic (%),[11],70%
same,Population Fragmented Nuclei (%),[11],38%
same,Population Healthy Nuclei (%),[11],46%
same,Population Hoechst High Intensity Objects (%),[11],51%
same,Population Membrane Permeable-Phenotype (%),[11],1%
same,Population Mitochondria Different-Phenotype (%),[11],54%
same,Population Mitotic Cells (%),[11],29%
same,Population Normal (%),[11],48%
same,Population Pyknosed Nuclei (%),[11],14%
same,Population Tubulin-Different-Phenotype (%),[11],67%
same,Total Cell Count,[11],237
same,Population Apoptotic (%),[12],66%
same,Population Fragmented Nuclei (%),[12],52%
same,Population Healthy Nuclei (%),[12],44%
same,Population Hoechst High Intensity Objects (%),[12],37%
same,Population Membrane Permeable-Phenotype (%),[12],0%
same,Population Mitochondria Different-Phenotype (%),[12],28%
same,Population Mitotic Cells (%),[12],33%
same,Population Normal (%),[12],62%
same,Population Pyknosed Nuclei (%),[12],3%
same,Population Tubulin-Different-Phenotype (%),[12],61%
same,Total Cell Count,[12],465
